Results as given in ChEMBL document CHEMBL1153747, “Synthesis and inhibitory activity against human monoamine oxidase of N1-thiocarbamoyl-3,5-di(hetero)aryl-4,5-dihydro-(1H)-pyrazole derivatives” (Eur J Med Chem, 2010).
pIC50: −log10 of the molar value.

Legend:
[1] = target: T1, Amine oxidase [flavin-containing] B (Homo sapiens, UniProt P27338)
T1 sequence (P27338 whole entry): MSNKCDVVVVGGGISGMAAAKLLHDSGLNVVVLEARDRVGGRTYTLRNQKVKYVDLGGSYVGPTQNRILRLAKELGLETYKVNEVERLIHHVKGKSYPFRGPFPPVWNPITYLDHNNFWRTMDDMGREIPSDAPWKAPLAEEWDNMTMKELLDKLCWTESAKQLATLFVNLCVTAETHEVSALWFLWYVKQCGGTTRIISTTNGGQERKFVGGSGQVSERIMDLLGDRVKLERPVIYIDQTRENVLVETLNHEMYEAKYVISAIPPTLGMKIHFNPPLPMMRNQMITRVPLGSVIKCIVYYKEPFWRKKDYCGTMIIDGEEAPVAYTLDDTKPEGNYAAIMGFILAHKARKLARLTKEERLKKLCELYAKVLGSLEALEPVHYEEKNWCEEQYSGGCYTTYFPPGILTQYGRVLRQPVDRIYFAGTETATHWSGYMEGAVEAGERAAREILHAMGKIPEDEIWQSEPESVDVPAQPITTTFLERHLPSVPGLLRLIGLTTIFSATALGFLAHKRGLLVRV

[2] = species: Homo sapiens; experiment: Selectivity, ratio of IC50 for human recombinant MAOA to human recombinant MAOB
[3] = target: T2, Amine oxidase [flavin-containing] A (Homo sapiens, UniProt P21397); experiment: Inhibition of human recombinant MAOA
T2 sequence (P21397 whole entry): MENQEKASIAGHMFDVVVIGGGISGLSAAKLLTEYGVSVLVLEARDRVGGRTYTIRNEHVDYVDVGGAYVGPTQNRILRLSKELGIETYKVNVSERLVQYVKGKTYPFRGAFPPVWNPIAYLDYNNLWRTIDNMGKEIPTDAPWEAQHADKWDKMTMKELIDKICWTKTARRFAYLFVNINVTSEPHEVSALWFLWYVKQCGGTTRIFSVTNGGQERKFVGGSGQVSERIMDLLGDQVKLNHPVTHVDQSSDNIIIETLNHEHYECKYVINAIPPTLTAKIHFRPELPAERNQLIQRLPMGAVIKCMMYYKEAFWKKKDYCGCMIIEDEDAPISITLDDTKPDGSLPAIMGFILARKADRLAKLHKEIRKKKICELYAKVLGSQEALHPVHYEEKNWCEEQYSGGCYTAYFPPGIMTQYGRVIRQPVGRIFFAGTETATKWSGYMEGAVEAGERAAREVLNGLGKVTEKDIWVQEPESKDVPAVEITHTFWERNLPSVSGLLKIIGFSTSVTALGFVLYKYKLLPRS

[4] = target: T1, Amine oxidase [flavin-containing] B; experiment: Inhibition of human recombinant MAOB at 1 mM; conditions: 1000 µM
How it was run: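 Recombinant hMAO-A or hMAO-B in microsomes from baculovirus-infected BTI-TN-5B1-4 insect cells, amounts set to oxidize 165 pmol p-tyramine/min in controls. Preincubated with test drug in 0.05 M sodium phosphate pH 7.4, 15 min, 37 °C. Reaction started with Amplex Red, 1 U/mL HRP and 1 mM p-tyramine (final). […] Selectivity = IC50(MAO-A)/IC50(MAO-B).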

| Compound | pIC50 [1] | Ratio IC50 [2] | pIC50 [3] | inhibition (INH) [4] |
| --- | --- | --- | --- | --- |
| NC(=S)N1N=C(c2ccc[nH]2)CC1c1ccco1 (centres undefined) | 4.16 | > 1.4 | – | – |
| NC(=S)N1N=C(c2ccccc2)CC1c1ccco1 (centres undefined) | 4.49 | 1.7 | 4.26 | – |
| NC(=S)N1N=C(c2ccccc2)CC1c1ccccc1 (centres undefined) | 4.32 | > 2.1 | – | – |
| O=C(NCCN1CCOCC1)c1ccc(Cl)cc1 [MOCLOBEMIDE] | – | – | – | Not Active |
| Cc1ccc(C2CC(c3ccco3)=NN2C(N)=S)cc1 (centres undefined) | 4.26 | 1.2 | 4.18 | – |
| NC(=S)N1N=C(c2cccs2)CC1c1ccc[nH]1 (centres undefined) | 4.48 | 2.1 | 4.16 | – |
